# Calls of active or inactive are those of the source. The calls are words filed in the database; no cut-off is given here. Starred links: 1 amine or outer side, 2 acyl side, 3 side chain; linkers in the order of their positions; H or OH if unused. Residues, ends and D or L forms follow the SMILES beside them. *: point of attachment. Suc = O=C(CCC(=O)[*:2])[*:1]; boroPro = OB(O)[C@@H]1CCCN1*
# Experiments:
# Mus musculus [1] = test: Antidiabetic activity in po dosed C57BL/KS01HSDLeprdb mouse assessed as decrease in serum glucose AUC level by oral glucose tolerance test; assay type: functional, organism-based
# Summary of the method: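 Diabetic male C57BL/KS01HSDLeprdb mice (nondiabetic C57BL/6NHHsd as comparison) acclimated 3 weeks and fasted 4 h. Given 0.0025, 0.01, 0.025 or 0.05 mg/kg free-inhibitor equivalent by oral gavage; vehicle H2O. Oral glucose 1 g/kg given 3 h post-dose. Glucometer blood glucose at predose, 15, 30, 60, 120 and 240 min (5 mice/group); AUC.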
# [2] = (§1) Toxicity in po dosed Fisher rat assessed as mortality measured up to 24 hrs; assay type: organism-based; conditions: Fisher, in vivo
# Mus musculus [3] = test: Antidiabetic activity in C57BL/KS01HSDLeprdb mouse assessed as decrease in serum glucose AUC level at 0.5 mg/kg, po by oral glucose tolerance test; assay type: functional, organism-based; design: dose 0.5 mg/kg
# Dipeptidyl peptidase 4 [4] = molecular target: T1, Dipeptidyl peptidase 4 (Homo sapiens, UniProt P27487); test: Inhibition of DDP4 at pH 7.4 preincubated with alpha-chymotrypsin up to 8 hrs
# Summary of the method: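 Prodrug preincubated with 0.1 mM α-chymotrypsin for 0, 0.5, 1, 2, 4, 6 or 24 h before purified DPPIV was added. The DPPIV assay then followed: 0.3 mM H-Ala-Pro-pNA, A410, HEPES/NaCl buffer.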
# Target sequence in this assay (P27487 whole entry): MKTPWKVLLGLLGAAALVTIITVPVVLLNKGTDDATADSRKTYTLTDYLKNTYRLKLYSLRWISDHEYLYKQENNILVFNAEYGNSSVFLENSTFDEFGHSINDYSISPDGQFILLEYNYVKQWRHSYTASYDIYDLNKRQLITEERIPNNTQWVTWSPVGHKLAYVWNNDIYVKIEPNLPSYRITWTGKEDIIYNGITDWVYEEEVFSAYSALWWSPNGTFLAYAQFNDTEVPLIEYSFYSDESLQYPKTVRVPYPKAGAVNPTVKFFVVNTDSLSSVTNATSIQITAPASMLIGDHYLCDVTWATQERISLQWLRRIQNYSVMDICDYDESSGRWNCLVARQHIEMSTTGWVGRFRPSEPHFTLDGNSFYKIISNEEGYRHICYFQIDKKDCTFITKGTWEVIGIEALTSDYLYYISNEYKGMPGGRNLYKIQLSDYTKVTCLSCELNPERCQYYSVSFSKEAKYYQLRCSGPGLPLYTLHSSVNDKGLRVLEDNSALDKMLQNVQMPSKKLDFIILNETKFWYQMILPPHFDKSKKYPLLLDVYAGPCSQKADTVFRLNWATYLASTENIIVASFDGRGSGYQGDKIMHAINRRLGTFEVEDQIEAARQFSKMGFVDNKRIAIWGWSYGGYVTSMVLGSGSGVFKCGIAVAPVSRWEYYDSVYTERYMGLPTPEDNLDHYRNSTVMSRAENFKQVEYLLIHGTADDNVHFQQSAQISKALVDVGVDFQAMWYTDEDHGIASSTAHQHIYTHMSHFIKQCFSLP
# [5] = Inhibition of alpha-chymotrypsin
# Dipeptidyl peptidase 4 [6] = molecular target: T1, Dipeptidyl peptidase 4; test: Inhibition of DDP4
# Summary of the method: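 Purified DPPIV (~1 nM) in 0.1 M HEPES, 0.14 M NaCl, pH 7.4 or 8.0, at 25 or 37 °C. Inhibitor (10^-5 to 10^-11 M) preincubated 10 min with enzyme before 0.3 mM H-Ala-Pro-pNA; A410 read. Stocks made in HCl pH 2.0 or buffer pH 7.4/8.0 and diluted just before use.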
# Target sequence in this assay (P27487 whole entry, looked up): as the sequence (P27487 whole entry) above
# [7] = Chemical stability of the compound assessed as half life at physiological pH; assay type: physicochemical
# Rattus norvegicus = test: as §1; assay type: organism-based; conditions: in vivo, 24 h
# Mus musculus [8] = test: DDP4-mediated pro-drug activation in ip dosed wild type C57BL/6 mouse assessed as pro-drug level in serum by LC/MS analysis; assay type: organism-based; conditions: in vivo
# Summary of the method: (§2)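 Wild-type C57BL/6 (CD26+/+) or DPPIV knockout (CD26-/-) mice, 3 per group, acclimated ≥1 week. Given 50 μg ip in PBS. Blood taken by cardiac puncture after 5 min and treated with 10% TCA. Supernatant intact prodrug quantified by reverse-phase HPLC-MS base peak chromatograms.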
# [9] = Effect on pro-drug activation assessed as Chg-Pro formation by mass spectrometry; assay type: physicochemical
# Summary of the method: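 Prodrug (10 mM stock) incubated with purified DPPIV (2 μM stock) or no enzyme in 0.1 M HEPES, 0.14 M NaCl, pH 8.0, for 10 min at 25 °C. Desalted on C18 and lyophilized. Chg-Pro detected by reverse-phase HPLC-MS scanning its m/z; Chg-Pro was the reference.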
# Mus musculus [10] = test: DDP4-mediated pro-drug activation in ip dosed CD26 -/- mouse assessed as pro-drug level in serum by LC/MS analysis; assay type: organism-based; conditions: in vivo; summary of the method: as §2
# Dipeptidyl peptidase 4 [11] = molecular target: T1, Dipeptidyl peptidase 4; test: Inhibition of DDP4 at pH 2 preincubated for 10 mins
# Target sequence in this assay (P27487 whole entry): as above
# Dipeptidyl peptidase 4 [12] = molecular target: T1, Dipeptidyl peptidase 4; test: Inhibition of DDP4 at pH 7.4 preincubated for 10 mins
# Target sequence in this assay (P27487 whole entry): as above
compound,measurement,setting,value
CC(C)[C@H](N)C(=O)N1CCC[C@H]1B(O)O [TALABOSTAT],Activity,Mus musculus [1],Dose-dependent effect
same,LD50 at 24 h,[2],0.5 mg/kg
same,Activity,Mus musculus [3],inactive
C[C@H](NC(=O)CCC(=O)O)C(=O)N[C@@H](C)C(=O)N1CCC[C@H]1C(=O)N[C@@H](Cc1ccccc1)C(=O)N[C@@H](C)C(=O)N1CCC[C@H]1B(O)O (Suc-AAPFA-boroPro),IC50,Dipeptidyl peptidase 4 [4],0.7 nM
same,inhibition,[5],inactive
same,inhibition,Dipeptidyl peptidase 4 [6],inactive
CC(=O)N[C@H](C(=O)N1CCC[C@H]1B(O)O)C(C)C,half-life,[7],30 min
CC(C)[C@H](NC(=O)[C@@H]1CCCN1C(=O)[C@@H](N)C1CCCCC1)C(=O)N1CCC[C@H]1B(O)O,Activity,Mus musculus [1],Dose-dependent effect
same,Activity,Rattus norvegicus,Non-toxic
same,Activity,Mus musculus [8],Not Active
same,Activity,[9],Not Active
same,Activity,Mus musculus [10],Active
same,IC50,Dipeptidyl peptidase 4 [11],20 nM
same,IC50,Dipeptidyl peptidase 4 [12],19 nM
same,Activity,Mus musculus [3],Active
C[C@H](NC(=O)[C@@H]1CCCN1C(=O)[C@@H](N)Cc1ccccc1)C(=O)N1CCC[C@H]1B(O)O,IC50,Dipeptidyl peptidase 4 [11],8.3 nM
same,IC50,Dipeptidyl peptidase 4 [12],7 nM
